Data on five compounds can be found in ChEMBL document CHEMBL2010788, “Consequences of linker length alteration of the α7 nicotinic acetylcholine receptor (nAChR) agonist, SEN12333” (Bioorg Med Chem Lett, 2012).

Calls of active or inactive are those of the source. The calls are words filed in the database; no cut-off is given here.

In experiment [1] the target is Neuronal acetylcholine receptor subunit alpha-7 (Rattus norvegicus) (UniProt Q05941). In words: Antagonist activity at wild type rat recombinant alpha7 nAChR expressed in Xenopus oocyte assessed as inhibition of ACh-gated current at 100 uM by voltage clamp electrophysiology assay. Format: functional.
Sequence of Neuronal acetylcholine receptor subunit alpha-7 (Rattus norvegicus) (Q05941 whole entry): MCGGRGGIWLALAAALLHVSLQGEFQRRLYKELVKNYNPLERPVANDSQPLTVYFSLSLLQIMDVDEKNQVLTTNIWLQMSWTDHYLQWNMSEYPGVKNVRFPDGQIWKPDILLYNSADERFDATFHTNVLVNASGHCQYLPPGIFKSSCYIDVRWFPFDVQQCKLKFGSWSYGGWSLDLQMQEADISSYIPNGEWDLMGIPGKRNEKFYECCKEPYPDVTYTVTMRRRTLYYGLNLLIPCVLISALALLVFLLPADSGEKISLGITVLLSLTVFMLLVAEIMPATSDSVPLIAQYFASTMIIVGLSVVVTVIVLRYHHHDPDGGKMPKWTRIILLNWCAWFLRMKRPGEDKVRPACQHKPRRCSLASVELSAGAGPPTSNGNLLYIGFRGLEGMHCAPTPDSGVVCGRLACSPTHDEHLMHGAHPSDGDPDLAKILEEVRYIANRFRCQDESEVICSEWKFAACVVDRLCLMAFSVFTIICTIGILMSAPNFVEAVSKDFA
The target of experiment [2] is Neuronal acetylcholine receptor; alpha4/beta2 (Rattus norvegicus, UniProt P09483+P12390). In words: Displacement of [3H]epibatidine from rat alpha4beta2 nAChR expressed in […] cells after 4 hrs by liquid scintillation counting. Format: cell-based. The gist of the method:
(§1)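 Competition binding against racemic [³H]epibatidine. Receptor source: membrane homogenates of HEK293 cells stably transfected with the rat nAChR subtype (α3β4, α4β2 or α7). Affinity reported as Ki.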

Experiment [3] has as its target T1, Neuronal acetylcholine receptor subunit alpha-7 (Rattus norvegicus, UniProt Q05941). In words: Displacement of [3H]epibatidine from rat alpha7 nAChR expressed in […] cells after 4 hrs by liquid scintillation counting. In kind it is cell-based. The gist of the method: as §1
The target in experiment [4] is Neuronal acetylcholine receptor subunit alpha-7 (Rattus norvegicus) (UniProt Q05941). Description: Agonist activity at wild type rat recombinant alpha7 nAChR expressed in Xenopus oocyte at 100 uM by voltage clamp electrophysiology assay. Format: functional.
Experiment [5] addresses Neuronal acetylcholine receptor; alpha3/beta4 (Rattus norvegicus, UniProt P04757+P12392). Description: Displacement of [3H]epibatidine from rat alpha3beta4 nAChR expressed in […] cells after 4 hrs by liquid scintillation counting. In kind it is cell-based. The gist of the method:
as §1

The target in experiment [6] is T1, Neuronal acetylcholine receptor subunit alpha-7. In words: Partial agonist activity at wild type rat recombinant alpha7 nAChR expressed in Xenopus oocyte by voltage clamp electrophysiology assay. Format: functional.
The target in experiment [7] is Neuronal acetylcholine receptor subunit alpha-7 (Rattus norvegicus) (UniProt Q05941). Description: Partial agonist activity at wild type rat alpha7 nAChR expressed in Xenopus oocyte by voltage clamp electrophysiology assay relative to acetylcholine. In kind it is functional.

Sequence of Neuronal acetylcholine receptor; alpha3/beta4 (P04757 whole entry): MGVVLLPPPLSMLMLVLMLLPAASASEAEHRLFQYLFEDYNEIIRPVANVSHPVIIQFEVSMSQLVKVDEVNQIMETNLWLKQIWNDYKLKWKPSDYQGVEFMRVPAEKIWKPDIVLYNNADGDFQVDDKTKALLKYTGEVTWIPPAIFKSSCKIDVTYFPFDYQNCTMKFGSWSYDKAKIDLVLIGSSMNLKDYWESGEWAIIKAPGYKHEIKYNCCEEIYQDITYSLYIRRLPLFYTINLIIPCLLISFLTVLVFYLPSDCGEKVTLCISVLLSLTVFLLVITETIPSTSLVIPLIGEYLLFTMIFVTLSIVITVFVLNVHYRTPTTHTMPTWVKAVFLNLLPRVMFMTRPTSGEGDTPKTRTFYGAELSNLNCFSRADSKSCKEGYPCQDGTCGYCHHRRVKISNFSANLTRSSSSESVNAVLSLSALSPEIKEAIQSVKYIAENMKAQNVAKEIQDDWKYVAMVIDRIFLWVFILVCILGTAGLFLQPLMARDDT
Sequence of Neuronal acetylcholine receptor; alpha3/beta4 (P12392 whole entry): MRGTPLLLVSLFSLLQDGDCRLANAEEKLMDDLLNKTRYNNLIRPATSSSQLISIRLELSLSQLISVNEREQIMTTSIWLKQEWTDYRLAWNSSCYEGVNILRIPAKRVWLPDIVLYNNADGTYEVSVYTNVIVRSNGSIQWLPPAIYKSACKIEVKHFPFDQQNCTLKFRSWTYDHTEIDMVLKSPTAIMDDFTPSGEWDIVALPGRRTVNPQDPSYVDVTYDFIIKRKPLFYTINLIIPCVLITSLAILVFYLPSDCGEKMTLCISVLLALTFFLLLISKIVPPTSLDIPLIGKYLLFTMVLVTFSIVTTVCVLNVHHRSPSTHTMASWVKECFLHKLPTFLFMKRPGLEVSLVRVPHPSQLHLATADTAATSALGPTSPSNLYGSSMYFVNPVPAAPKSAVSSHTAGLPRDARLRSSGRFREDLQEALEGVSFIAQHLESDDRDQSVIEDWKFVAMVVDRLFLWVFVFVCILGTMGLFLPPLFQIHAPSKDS
Sequence of Neuronal acetylcholine receptor; alpha4/beta2 (P09483 whole entry): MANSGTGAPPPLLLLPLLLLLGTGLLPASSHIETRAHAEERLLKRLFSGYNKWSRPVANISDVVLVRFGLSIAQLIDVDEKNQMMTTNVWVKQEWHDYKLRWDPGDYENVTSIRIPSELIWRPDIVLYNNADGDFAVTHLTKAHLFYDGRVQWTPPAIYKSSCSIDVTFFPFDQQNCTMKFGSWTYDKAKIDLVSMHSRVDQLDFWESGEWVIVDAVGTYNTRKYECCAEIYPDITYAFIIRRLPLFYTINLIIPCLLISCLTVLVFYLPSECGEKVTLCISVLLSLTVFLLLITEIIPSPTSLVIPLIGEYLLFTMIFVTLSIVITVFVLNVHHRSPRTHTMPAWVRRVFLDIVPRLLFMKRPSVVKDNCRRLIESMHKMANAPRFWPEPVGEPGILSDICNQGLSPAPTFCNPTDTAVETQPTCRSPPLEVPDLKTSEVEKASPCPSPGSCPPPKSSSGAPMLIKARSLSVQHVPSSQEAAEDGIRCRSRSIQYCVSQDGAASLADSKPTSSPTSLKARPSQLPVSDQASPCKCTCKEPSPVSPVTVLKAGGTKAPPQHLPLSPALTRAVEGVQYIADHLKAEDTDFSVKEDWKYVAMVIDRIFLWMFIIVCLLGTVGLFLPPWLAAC
Sequence of Neuronal acetylcholine receptor; alpha4/beta2 (P12390 whole entry): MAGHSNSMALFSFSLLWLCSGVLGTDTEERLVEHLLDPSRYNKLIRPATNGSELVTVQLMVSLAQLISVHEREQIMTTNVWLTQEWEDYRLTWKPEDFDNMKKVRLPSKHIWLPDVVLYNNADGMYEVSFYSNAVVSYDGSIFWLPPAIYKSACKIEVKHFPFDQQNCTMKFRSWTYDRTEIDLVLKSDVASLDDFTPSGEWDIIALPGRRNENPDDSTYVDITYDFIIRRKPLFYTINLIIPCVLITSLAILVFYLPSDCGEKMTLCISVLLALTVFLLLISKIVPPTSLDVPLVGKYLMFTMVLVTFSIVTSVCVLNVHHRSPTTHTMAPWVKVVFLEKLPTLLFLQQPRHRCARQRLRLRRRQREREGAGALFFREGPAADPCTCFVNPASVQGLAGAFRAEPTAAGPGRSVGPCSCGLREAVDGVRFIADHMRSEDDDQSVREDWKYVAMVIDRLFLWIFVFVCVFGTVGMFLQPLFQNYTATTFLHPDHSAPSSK
T1 sequence (Q05941 whole entry): as the sequence (Q05941 whole entry) above

In the case of `O=C(CCCN1CCOCC1)Nc1ccc(-c2cccnc2)cc1`, the inhibition entry in experiment [1] is “inactive”. The Ki in experiment [2], in experiment [3] and in experiment [5] was greater than 10 µM in each case. In addition, in experiment [4], the result was inactive.

As for `O=C(CCCCN1CCOCC1)Nc1ccc(-c2cccnc2)cc1`, the Ki in experiment [2] was greater than 10 µM; in experiment [3], 0.5 µM; in experiment [5], greater than 10 µM. The EC50 in experiment [6] stood at 9.5 µM. The compound further came in with an Activity in experiment [7] of 11%.

As for `O=C(CN1CCOCC1)Nc1ccc(-c2cccnc2)cc1`, in experiment [1], the inhibition result was “inactive”. Also, the Ki in experiment [2] was greater than 10 µM; in experiment [3] it was 3.9 µM; in experiment [5], greater than 10 µM. Moreover, in experiment [4], the outcome was inactive.

For the compound `O=C(CCCCCN1CCOCC1)Nc1ccc(-c2cccnc2)cc1`, the inhibition result in experiment [1] is “inactive”. For the same compound, the Ki in experiment [2], in experiment [3] and in experiment [5] was greater than 10 µM in each case. Further, the outcome in experiment [4] was inactive.

For the compound `O=C(CCN1CCOCC1)Nc1ccc(-c2cccnc2)cc1`, the inhibition entry in experiment [1] was “inactive”. Also, the Ki in experiment [2], in experiment [3] and in experiment [5] was greater than 10 µM in each case. In addition, the outcome in experiment [4] was inactive.
